≈ marks a conversion by molar mass, not a printed value. One block for each compound: values may come before it. Calls of active or inactive are those of the source. The calls are words filed in the database; no cut-off is given here.
Legend:
P388 [1] = test: Median survival time per control mice with leukemia P388 at 40 mg/kg dose injected intraperitoneally; assay type: functional, Mus musculus; settings: route intraperitoneal
In short: (§1)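 CD2F1 mice (six per group) implanted ip with 10⁶ P388 leukemia cells. Drug dissolved in 0.9% NaCl with a drop of Tween 80, given ip once daily on days 1 and 5. % T/C = median survival time treated/control × 100.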

[2] = Percent fluorescence of the ethidium bromide-DNA complex
In short: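 Ethidium displacement: ethidium bromide 3 µM and calf thymus DNA 20 µM in Hepes 2 mM, EDTA 10 µM, NaCl 9.4 mM, pH 7.0; drug 10 µM. Excitation 564 nm filter, emission 595 nm. Fluorescence with drug as % of drug-free control; mean ± SE of three experiments.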

P388 [3] = test: Median survival time per control mice with leukemia P388 at 20 mg/kg dose injected intraperitoneally; assay type: functional, Mus musculus; settings: route intraperitoneal; in short: as §1
[4] = Inhibition of KB cell growth in vitro; assay type: functional, cell-based; settings: Homo sapiens
In short: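 KB clonal cells in Eagle's MEM with 10% calf serum, 37 °C, 5% CO2; seeded 2100 cells/cm², medium changed at 24 h, then graded drug 0.3–100 µg/mL for 48 h, duplicate dishes per concentration. Cells trypsinized and counted by Coulter counter; IC50 from log concentration vs growth rate (% of control).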

P388 [5] = test: Median survival time per control mice with leukemia P388 at 10 mg/kg dose injected intraperitoneally; assay type: functional, Mus musculus; settings: route intraperitoneal; in short: as §1
P388 [6] = test: Median survival time per control mice with leukemia P388 at 400 mg/kg dose injected a dose of 400 mg/kg; assay type: functional, organism-based; settings: Mus musculus
In short: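 CD2F1 mice (six per group) given 10⁶ P388 cells ip; drug in 0.9% NaCl with a drop of Tween 80, ip on days 1 and 5. Activity as % T/C of median survival time, treated vs control.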

P388 [7] = test: Median survival time per control mice with leukemia P388 at 400 mg/kg dose injected intraperitoneally; assay type: functional, Mus musculus; settings: route intraperitoneal; in short: as §1
P388 [8] = test: Median survival time per control mice with leukemia P388 at 25 mg/kg dose injected intraperitoneally; assay type: functional, Mus musculus; settings: route intraperitoneal; in short: as §1
P388 [9] = test: Median survival time per control mice with leukemia P388 at 100 mg/kg dose injected intraperitoneally; assay type: functional, Mus musculus; settings: route intraperitoneal; in short: as §1
[10] = tested on: DNA topoisomerase II (Bos taurus); test: Activity of the topoisomerase II dependent DNA cleavage; Active
P388 [11] = test: Median survival time per control mice with leukemia P388 at 12.5 mg/kg dose injected intraperitoneally; assay type: functional, Mus musculus; settings: route intraperitoneal; in short: as §1
P388 [12] = test: Median survival time per control mice with leukemia P388 at 50 mg/kg dose injected intraperitoneally; assay type: functional, Mus musculus; settings: route intraperitoneal; in short: as §1
P388 [13] = test: Median survival time per control mice with leukemia P388 at 200 mg/kg dose injected intraperitoneally; assay type: functional, Mus musculus; settings: route intraperitoneal; in short: as §1
[14] = tested on: DNA topoisomerase 1 (Bos taurus); test: Unwinding of DNA observed in a reaction mixture containing PBR322 DNA dimer, calf thymus DNA topoisomerase I, and the drug; + = unwinding was observed at 100 ug/mL
[15] = tested on: DNA topoisomerase 1 (Bos taurus); test: Unwinding of DNA observed in a reaction mixture containing PBR322 DNA dimer, calf thymus DNA topoisomerase I, and the drug; ++ = unwinding was observed at 25 ug/mL
[16] = tested on: DNA topoisomerase II (Bos taurus); test: Activity of the topoisomerase II dependent DNA cleavage; Inactive
[17] = tested on: DNA topoisomerase II (Bos taurus); test: Activity of the topoisomerase II dependent DNA cleavage; (-) = Inactive
M5076 [18] = test: Median survival time per control animal with M5076 cells at 50 mg/kg dose injected intraperitoneally on day 1,5,9; assay type: functional, Mus musculus; settings: route intraperitoneal
In short: (§2)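 B6D2F1 mice inoculated ip with 10⁶ M5076 fibrosarcoma cells; drug given ip on days 1, 5 and 9. Activity read as % T/C, ratio of median survival time of treated to control group.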

M5076 [19] = test: Median survival time per control animal with M5076 cells at 25 mg/kg dose injected intraperitoneally on day 1,5,9; assay type: functional, Mus musculus; settings: route intraperitoneal; in short: as §2
[20] = Median survival time per control animal with colon 38 carcinoma cells at 35 mg/kg dose injected intraperitoneally on day 1,8,15,22; assay type: functional, Mus musculus; settings: route intraperitoneal
In short: (§3)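 Colon 38 inoculated sc as a 1 × 1 × 1 mm³ fragment into B6D2F1 mice; drug dosed ip on days 1, 8, 15 and 22. Result expressed as % T/C of median survival time, treated versus control.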

M5076 [21] = test: Median survival time per control animal with M5076 cells at 12.5 mg/kg dose injected intraperitoneally on day 1,5,9; assay type: functional, Mus musculus; settings: route intraperitoneal; in short: as §2
M5076 [22] = test: Median survival time per control animal with M5076 cells at 6.3 mg/kg dose injected intraperitoneally on day 1,5,9; assay type: functional, Mus musculus; settings: route intraperitoneal; in short: as §2
B16 [23] = test: Median survival time per control animal with B16 cells at 6.3 mg/kg dose injected intraperitoneally on day 1,5,8; assay type: functional, Mus musculus; settings: route intraperitoneal
In short: (§4)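 Female-unspecified B6D2F1 mice inoculated ip with 0.5 mL of 10% homogenate (Hank's saline) of subcutaneous B16 melanoma. Drug given ip on days 1, 5 and 8. % T/C = median survival time of treated over control group.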

[24] = Median survival time per control animal with colon 38 carcinoma cells at 12.5 mg/kg dose injected intraperitoneally on day 1,8,15,22; assay type: functional, Mus musculus; settings: route intraperitoneal; in short: as §3
B16 [25] = test: Median survival time per control animal with B16 cells at 12.5 mg/kg dose injected intraperitoneally on day 1,5,8; assay type: functional, Mus musculus; settings: route intraperitoneal; in short: as §4
[26] = Median survival time per control animal with colon 38 carcinoma cells at 6.3 mg/kg dose injected intraperitoneally on day 1,8,15,22; assay type: functional, Mus musculus; settings: route intraperitoneal; in short: as §3
[27] = Median survival time per control animal with colon 38 carcinoma cells at 25 mg/kg dose injected intraperitoneally on day 1,8,15,22; assay type: functional, Mus musculus; settings: route intraperitoneal; in short: as §3
M5076 [28] = test: Median survival time per control animal with M5076 cells at 3.1 mg/kg dose injected intraperitoneally on day 1,5,9; assay type: functional, Mus musculus; settings: route intraperitoneal; in short: as §2
B16 [29] = test: Median survival time per control animal with B16 cells at 25 mg/kg dose injected intraperitoneally on day 1,5,8; assay type: functional, Mus musculus; settings: route intraperitoneal; in short: as §4

Fluoroscence [2]: 82%
Structure (SMILES): CN(C)CCCNc1c2c(nc3ccccc13)CCCC2
T/C (P388 [6]): inactive
IC50 [4]: 1.3 µg/mL (≈ 4.59 µM)

Fluoroscence [2]: 106%
Structure (SMILES): COc1cc(NS(C)(=O)=O)ccc1Nc1c2c(nc3ccccc13)CCSC2
T/C (P388 [6]): inactive
IC50 [4]: 46 µg/mL (≈ 111 µM)

Fluoroscence [2]: 95.3%
Activity [16]: inactive
Structure (SMILES): COc1cc(NS(C)(=O)=O)ccc1Nc1c2c(nc3ccccc13)-c1ccccc1C2C (centres undefined)
T/C (P388 [6]): inactive
IC50 [4]: 15 µg/mL (≈ 33.7 µM)

Fluoroscence [2]: 93.6%
Structure (SMILES): COc1cc(NS(C)(=O)=O)ccc1Nc1c2ccccc2nc2c3ccccc3n(C)c12
T/C (P388 [6]): inactive
IC50 [4]: 3.6 µg/mL (≈ 8.06 µM)

Fluoroscence [2]: 104%
Structure (SMILES): COc1cc(NS(C)(=O)=O)ccc1Nc1c2c(nc3ccccc13)CCN(C)C2
T/C (P388 [6]): inactive
IC50 [4]: > 100 µg/mL

Fluoroscence [2]: 93.3%
Activity [16]: inactive
Structure (SMILES): COc1cc(NS(C)(=O)=O)ccc1Nc1c2c(nc3ccccc13)CCCC2
T/C (P388 [6]): inactive
IC50 [4]: 41 µg/mL (≈ 103 µM)

Further lines, the compound ahead of its results:

Structure (SMILES): COc1cc(NS(C)(=O)=O)ccc1Nc1c2ccccc2nc2ccccc12 [AMSACRINE]
T/C (P388 [1]): 223%
Fluoroscence [2]: 63.7%
T/C (P388 [3]): 198%
IC50 [4]: < 0.3 µg/mL
T/C (P388 [5]): 174%

Structure (SMILES): COc1cc(NS(C)(=O)=O)ccc1Nc1c2ccccc2nc2c1oc1ccccc12
T/C (P388 [7]): 248%
Fluoroscence [2]: 81.4%
T/C (P388 [8]): 125%
T/C (P388 [9]): 138%
Activity [10]: Active
T/C (P388 [11]): 117%
IC50 [4]: < 0.3 µg/mL
T/C (P388 [12]): 159%
T/C (P388 [13]): 168%
Unwinding [14]: unwinding was observed at 100 ug/mL

Structure (SMILES): COc1cc(NS(C)(=O)=O)ccc1Nc1c2ccccc2nc2c1sc1ccccc12
T/C (P388 [7]): 252%
Fluoroscence [2]: 79.3%
T/C (P388 [8]): 170%
Unwinding [15]: unwinding was observed at 25 ug/mL
T/C (P388 [9]): 166%
Activity [10]: Active
T/C (P388 [11]): 138%
IC50 [4]: < 0.3 µg/mL
T/C (P388 [12]): 170%
T/C (P388 [13]): 238%

Structure (SMILES): CN(C)CCCNc1c2c(nc3ccccc13)CCN(C)C2
T/C (P388 [6]): inactive
IC50 [4]: 14 µg/mL (≈ 46.9 µM)

Structure (SMILES): CN(C)CCCNc1c2c(nc3ccccc13)-c1ccccc1C2
Fluoroscence [2]: 5.45%
T/C (P388 [8]): 88%
T/C (P388 [11]): 110%
IC50 [4]: < 0.3 µg/mL
Activity [17]: inactive
T/C (P388 [12]): 101%

Structure (SMILES): COc1cc(NS(C)(=O)=O)ccc1Nc1c2c(nc3ccccc13)-c1ccccc1C2
T/C (P388 [7]): 0%
T/C (M5076 [18]): 92%
T/C (M5076 [19]): 111%
Fluoroscence [2]: 67.6%
T/C (P388 [8]): 217%
T/C [20]: 150%
T/C (M5076 [21]): 184%
T/C (M5076 [22]): 158%
T/C (B16 [23]): 184%
T/C (P388 [9]): 80%
Activity [10]: Active
T/C (P388 [11]): 166%
T/C [24]: 133%
IC50 [4]: < 0.3 µg/mL
T/C (B16 [25]): 223%
T/C [26]: 111%
T/C [27]: 138%
T/C (M5076 [28]): 193%
T/C (B16 [29]): 211%
T/C (P388 [12]): 240%
T/C (P388 [13]): 60%

Reference: ChEMBL document CHEMBL1124690, “Synthesis and antitumor activity of fused tetracyclic quinoline derivatives. 1” (J Med Chem, 1989)
